Source: PubChem BioAssay
In the library only some 6.4% were active in any assay of this set; here they are far more common.
CHOP inhibitor: CHOP inhibition in unfolded protein response | hit rate 3.8% among 220,000 | CHO-K1 CHOP-promoter luciferase, tunicamycin-induced, 15-18 h | inhibition, % at 10 µM;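 active = compounds that reduced the stress-induced luciferase reporter signal by more than about 70% of percent inhibition, limit read from the data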
Tb MetRS inh: Trypanosoma brucei MetRS inhibition; purified T. brucei MetRS, ATP depletion, Kinase-Glo luminescence; inhibition, % at 11.9 µM; hit rate 0.4% among 360,000;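 active = inhibition above a per-plate cutoff of the control wells' mean inhibition plus 3 SD, cut at about 5.5% in these data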
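Dosing: 11.9 µM single point; system: parasite MetRS enzyme; technique: luminescence of leftover ATP; times: 15 min enzyme-compound preincubation, 2 h reaction, 10 min detection, 25 °C; replicates: each compound tested once; read-out basis: percent inhibition relative to median high and low control wells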
MPTP inh: blocks calcium-induced mitochondrial swelling; hit rate 1.4% among 360,000; inhibition, % at 10 µM; isolated mouse mitochondria, Ca2+ swelling absorbance, 30 min;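 active = inhibition of 50% or more, scaled per plate between neutral and stimulator controls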
WT yeast gro inh: growth inhibition of WT yeast, mitochondrial fusion screen; mitochondrial fusion phenotypic screen, WT strain; inhibition, % at 10 µM; hit rate 2.1% among 190,000; in the data active = inhibition above about 58%; tested in S. cerevisiae
GRIN3A LBD mod: modulates the human NR3A ligand-binding domain; NR3A LBD differential scanning fluorimetry, Tm shift; 0% = protein alone, 100% = glycine-bound protein; Tm shift relative to glycine control, % at 25 µM; hit rate 2.5% among 340,000; AID 1259313;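 active = melting temperature shift of at least 10% of the positive control shift, at one fixed dose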
EBV gp42 inh: inhibitors of Epstein-Barr virus glycoprotein 42; hit rate 0.42% among 220,000; AID 1085; inhibition, % (tested at 21.74 µM); Fluorescence polarization binding assay, mP read-out; in the data active = inhibition above about 50%
Target sequence (Q1HVG2 whole entry, looked up): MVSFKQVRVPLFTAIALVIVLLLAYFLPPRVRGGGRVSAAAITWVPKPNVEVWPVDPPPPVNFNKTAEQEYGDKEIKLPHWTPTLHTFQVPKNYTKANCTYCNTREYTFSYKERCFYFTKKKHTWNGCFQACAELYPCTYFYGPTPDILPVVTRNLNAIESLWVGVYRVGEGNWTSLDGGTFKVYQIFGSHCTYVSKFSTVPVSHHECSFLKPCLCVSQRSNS
CHOP inh conf: confirmation of CHOP induction inhibitors | inhibition, % at 10 µM | AID 504437 | CHO-CHOP promoter luciferase reporter, tunicamycin-induced, luminescence | shares compounds with CHOP inhibitor | hit rate 45% among 2,100;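 active = mean of three repeat readings of reporter signal inhibition above a set limit, cut at about 70% in these data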
Rh123 counter: Rhodamine 123 counter-screen of mitochondrial pore hits; hit rate 78% among 5,000; isolated mitochondria, membrane potential, Rhodamine 123 fluorescence; AID 624504; shares compounds with MPTP inh; inhibition, % at 10 µM; in the data active = inhibition above about 22%
MPTP abs DR: MPTP inhibition, dose response swelling confirmation; hit rate 58% among 780; shares compounds with MPTP inh; AID 651561; IC50, µM; isolated mitochondria swelling, absorbance; in the data active = IC50 below about 20 µM
MPTP counter DR: active in counter-screen for permeability transition pore inhibitors; isolated mitochondria counterscreen, fluorescence read-out; hit rate 49% among 780; IC50, µM; shares compounds with MPTP inh; in the data active = IC50 below about 80 µM
Hits are given with their value; i = inactive; nt = no result given; ! = not active in a repeat.

SMILES | CHOP inhibitor | Tb MetRS inh | MPTP inh | WT yeast gro inh | GRIN3A LBD mod | EBV gp42 inh | CHOP inh conf | Rh123 counter | others
CCC(C)c1ccc(O)c(NC(=O)c2cncc(Br)c2)c1 (stereo not given) | 111 | i | 77 | i | i | i | 82 | 64
COc1ccc(NS(=O)(=O)c2ccc3oc4ccccc4c3c2)cn1 | 97 | i | 60 | i | i | i | i | 64
O=C(N/N=C/c1ccc(OCc2ccccc2)cc1)c1ccncc1 | i | i | i | i | i | i | nt | nt
Cc1cc(C)c(O)c(C2(O)C(=O)c3ccccc3C2=O)c1 | i | i | i | nt | i | i | nt | nt
COC(=O)C1(C(=O)OC)C[C@H](/C=C/c2ccccc2)N(Cc2ccccc2OC)[C@@H]1c1ccc(F)cc1 | nt | i | i | nt | nt | nt | nt | nt
O=C(COC(=O)Cc1c(Cl)cccc1Cl)Nc1ccc(OC(F)(F)F)cc1 | 109 | i | 66 | i | i | i | 86 | 73
COc1ccc(OCC(=O)Nc2cc(-c3nn4c(C)nnc4s3)ccc2C)cc1 | i | i | i | i | i | i | nt | nt
COc1ccc(C(CNC(=O)c2cc(SC)ccc2Cl)N(C)C)cc1 (stereo not given) | i | i | i | nt | i | i | nt | nt
CCCCCOc1ccc(/C=c2\sc3nc(=O)c(-c4ccccc4)nn3c2=O)cc1OC | i | i | i | i | i | i | nt | nt
O=C(Nc1ccc(OC(F)F)cc1)Nc1cccc(C(F)(F)F)c1 | 110 | i | 86 | 83 | 39 | i | 86 | 63
O=C(Nc1ccccc1)Nc1nc(-c2ccc(F)cc2)cs1 | 106 | i | 92 | i | i | i | i | 86
CC(=O)Oc1ccc(Cl)cc1/C=C/c1cc(OC(C)=O)c2ccccc2n1 | i | nt | nt | i | nt | i | nt | nt
CCN(CC)c1ccc(/C=N/NS(=O)(=O)c2cccc([N+](=O)[O-])c2)cc1 | i | i | i | i | i | i | nt | nt
COc1cccc(CN2CCC(C(=O)NC(C)c3cccc4ccccc34)CC2)c1 (stereo not given) | nt | i | i | nt | nt | nt | nt | nt
CCOc1cccc2cc(C(=O)NCc3ccc(OC)cc3)c(=N)oc12 | nt | i | i | nt | i | nt | nt | nt
c1ccc2c(NCCc3c[nH]c4ccccc34)c3ccccc3nc2c1 | nt | i | i | nt | i | nt | nt | nt
Cc1ccc(S(=O)(=O)Nc2ccc(NC(=O)Nc3cccc(C(F)(F)F)c3)cc2)cc1 | 99 | i | 98 | i | 37 | i | 116 | 61
CCc1ccc(NC(=O)CSc2nc3ccccc3nc2N2CCCC2)cc1 | nt | i | i | nt | i | nt | nt | nt
CC1=CC(=O)C=C(C)C1=NOS(=O)(=O)c1ccccc1 | nt | i | 103 | i | i | i | 74 | 90
COc1ccc(NS(=O)(=O)c2coc(C(N)=O)c2)cc1Cl | i | i | i | i | i | i | nt | nt
Cc1cc(/C=N/n2cnnc2)c(C)n1-c1ccc(OCc2ccc(Cl)cc2Cl)cc1 | 108 | i | 108 | i | i | i | 114 | 101
CC(C)=CCc1c(O)cc2oc3c(CC=C(C)C)c(O)c(O)c(CC=C(C)C)c3c(=O)c2c1O | 97 | i | 92 | nt | i | i | 120 | i
O=C(Cn1c(=O)[nH]c2ccccc2c1=O)Nc1cccnc1 | nt | i | i | nt | i | nt | nt | nt
CC(/C=N/NC(=O)c1cc(-c2ccncc2)nc2ccccc12)=C\c1ccco1 | i | i | i | i | i | i | nt | nt
CCCc1ccc(Oc2cn[nH]c2-c2ccc(O)cc2O)cc1 | 108 | i | 64 | i | 28 | i | 120 | 39
SMILES | CHOP inhibitor | Tb MetRS inh | MPTP inh | WT yeast gro inh | GRIN3A LBD mod | EBV gp42 inh | CHOP inh conf | Rh123 counter | others
Oc1ccc(Cl)cc1-c1cc(-c2cccc(Br)c2)n[nH]1 | 101 | i | 89 | 82 | 31 | i | i | 68
CCCOC(=O)c1cccc(Nc2nc(-c3cccnc3)nc3ccccc23)c1 | 96 | i | 66 | i | i | i | i | 73
CC(C)Cn1c(N)c(C(=O)COC(=O)CC23CC4CC(CC(C4)C2)C3)c(=O)n(C)c1=O | 98 | i | 81 | 85 | i | i | 90 | 116
O=C1NCN(c2ccccc2)C12CCN(CCCC(c1ccc(F)cc1)c1ccc(F)cc1)CC2 | 106! | i | 100 | 73 | i | i | 123 | i | MPTP abs DR=7.3;MPTP counter DR=31
N=C1/C(=C\c2coc3ccccc3c2=O)C(=O)N=C2SC(c3ccncc3)=NN12 | 102 | i | 94 | nt | i | i | i | 64
CCCCCCCCCCCCCCCCn1cc[n+](C)c1 | 81 | i | 58 | i | i | i | 115 | 99
COc1cccc(-c2nc(NCc3ccccc3)c3ccccc3n2)c1O | nt | i | i | nt | i | nt | nt | nt
CCn1c(SCC(=O)c2cc(C)n(CC3CCCO3)c2C)nc2ccccc21 (stereo not given) | i | i | i | i | i | i | nt | nt
O=C(Nc1ccccc1)Nc1cc(Cl)cc(Cl)c1 | 111 | i | 101 | 89 | nt | i | i | 100
CCc1ccc(Nc2cc(=O)n(C3CCCCC3)c(=O)[nH]2)cc1 | 105 | i | 63 | i | i | i | i | 107
COc1ccc(OCc2nnc(NC(=O)Nc3ccc(F)cc3)s2)cc1 | 101 | i | 74 | i | i | i | i | 82
Cc1cccc(N2CCN(C(=O)c3ccnn3C)CC2)c1C | nt | i | i | nt | i | nt | nt | nt
O=C(NCCNC(=O)c1cc(OCC(F)(F)F)ccc1OCC(F)(F)F)Nc1cccc(C(F)(F)F)c1 | 104 | i | 72 | i | i | i | 101 | 88
Cc1ccc(C2(c3ccc(C)cc3)CC2C(=O)Nc2ccc([N+](=O)[O-])cc2O)cc1 (stereo not given) | 107 | i | 82 | 88 | i | i | 78 | 47
FC(F)Sc1ccc(NC(=S)NCC2CCCCC2)cc1 | 106 | i | 103 | 78 | 31 | i | i | 80
Cc1cc(/C=N/n2cnnc2)c(C)n1-c1ccc(OCc2ccc(F)cc2)cc1 | nt | i | 99 | 62 | i | i | 111 | 93
CCOC(=O)c1sc(NC(=O)Nc2ccc(Cl)cc2)cc1C | 108 | i | 116 | 85 | 27 | i | i | 47
CN(C)c1ccc(/C=C/c2ccc3c4ccccc4ccc3[n+]2-c2ccccc2)cc1 | 108 | i | 154 | i | i | i | 123 | 77
CC(C)(C)c1ccc(OCCNC(=S)Nc2ccccc2)cc1 | 104 | i | 92 | 82 | i | i | 72 | 89
CCCCSc1nnc2c(n1)[nH]c1ccccc12 | i | i | i | i | i | i | nt | nt
O=c1c2c(-c3ccccc3)csc2nc2c3ccccc3c(NCCN3CCOCC3)nn12 | 106 | i | 58 | i | i | i | i | i
CCOC(=O)N1CCC(N2CC34C=CC(O3)C(C(=O)Nc3ccc(C)cc3)C4C2=O)CC1 (stereo not given) | i | i | i | i | i | i | nt | nt
COC(=O)c1cc(NC(=S)Nc2cc(Cl)cc(Cl)c2)cc(C(=O)OC)c1 | 101 | i | 83 | 77 | 16 | i | 99 | 75
